Results on one compound are retold here after ChEMBL document CHEMBL3877241 (J Med Chem, 2016).

Data set [1] can be described thus: Therapeutic index, ratio of IC50 for mouse TAMH cells to IC50 for human cancer cells. The note with it: cancer cell lines.
A further data set deals with Histone deacetylase 8 (Homo sapiens, UniProt Q9BY41). The data set is described as follows: Inhibition of human recombinant C-terminal His-tagged HDAC8 (1 to 377 residues) expressed in insect cells preincubated with enzyme followed by fluorogenic Arg-His-Lys(Ac)-Lys(Ac)-AMC substrate addition measured after 2 hrs by fluorescence assay. Summed up:
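HDAC8 in 50 mM Tris-HCl pH 8.0, 137 mM NaCl, 2.7 mM KCl, 1 mM MgCl2 was pre-incubated with compound from DMSO. 50 µM Arg-His-Lys(Ac)-Lys(Ac) substrate was added and the reaction ran 2 h at 30 °C. Trichostatin A developer stopped it, with fluorescence read at Ex/Em 360/460 nm. IC50 from a 10-dose curve.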

Data set [2] can be described thus: Antiproliferative activity against human OPM2 cells after 48 hrs by CellTiter-Glo assay. Format: functional, cell-based. The note with it: OPM-2, 48 h. Put shortly: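 OPM2 grown in RPMI 1640 with 10% FBS and penicillin/streptomycin at 37 °C, 5% CO2. Treated at 25,000 cells/well in triplicate for 48 h. Viability read by CellTiter-Glo luminescence. IC50 taken from a sigmoidal fit of % viability vs log concentration.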
Background: In ATP-based viability assays light output follows the ATP content of the culture.

Data set [3] concerns the target Non-receptor tyrosine-protein kinase TYK2 (Homo sapiens, UniProt P29597). As to the kind of experiment: Inhibition of TYK2 (unknown origin) at 0.1 uM preincubated for 20 mins followed by [33P]ATP addition measured after 120 mins by Hotspot assay relative to control. Put shortly:
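Radiometric HotSpot kinase assay. Buffer: 20 mM HEPES pH 7.5, 10 mM MgCl2, 1 mM EGTA, 0.02% Brij35, 0.02 mg/mL BSA, 0.1 mM Na3VO4, 2 mM DTT, 1% DMSO. Compound added about 20 min before ATP/[33P]ATP (10 μM final). Reactions run 120 min at 25 °C, spotted on P81 filters and washed in phosphoric acid. Activity expressed relative to DMSO after background subtraction. Single-concentration panel at 100 nM in duplicate.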

Another data set concerns the target Histone deacetylase 11 (Homo sapiens, UniProt Q96DB2). As to the kind of experiment: Inhibition of human recombinant N-terminal His-tagged HDAC11 (1 to 347 residues) expressed in baculovirus infected insect cells preincubated with enzyme followed by fluorogenic Arg-His-Lys-Lys(Ac)-AMC substrate addition measured after 2 hrs by fluorescence assay relative to control.

In data set [4] the target is Histone deacetylase 9 (Homo sapiens) (UniProt Q9UKV0). As to the kind of experiment: Inhibition of HDAC9 (unknown origin) at 10 uM preincubated with enzyme followed by acetyl-Lys(trifluoroacetyl)-AMC substrate addition measured after 2 hrs by fluorescence assay relative to control. Put shortly: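 Fluorogenic HDAC assay in 50 mM Tris-HCl pH 8.0, 137 mM NaCl, 2.7 mM KCl, 1 mM MgCl2. Enzyme pre-incubated with compound delivered in DMSO. Substrate then added: Arg-His-Lys(Ac) at 50 μM for most isoforms, or acetyl-Lys(trifluoroacetyl)-AMC for class IIa. Incubated 2 h at 30 °C, stopped with developer plus trichostatin A, read at Ex/Em 360/460 nm at endpoint. IC50 from 10-dose curves.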
Chain of Histone deacetylase 9 (Homo sapiens) (Q9UKV0 whole entry, canonical isoform): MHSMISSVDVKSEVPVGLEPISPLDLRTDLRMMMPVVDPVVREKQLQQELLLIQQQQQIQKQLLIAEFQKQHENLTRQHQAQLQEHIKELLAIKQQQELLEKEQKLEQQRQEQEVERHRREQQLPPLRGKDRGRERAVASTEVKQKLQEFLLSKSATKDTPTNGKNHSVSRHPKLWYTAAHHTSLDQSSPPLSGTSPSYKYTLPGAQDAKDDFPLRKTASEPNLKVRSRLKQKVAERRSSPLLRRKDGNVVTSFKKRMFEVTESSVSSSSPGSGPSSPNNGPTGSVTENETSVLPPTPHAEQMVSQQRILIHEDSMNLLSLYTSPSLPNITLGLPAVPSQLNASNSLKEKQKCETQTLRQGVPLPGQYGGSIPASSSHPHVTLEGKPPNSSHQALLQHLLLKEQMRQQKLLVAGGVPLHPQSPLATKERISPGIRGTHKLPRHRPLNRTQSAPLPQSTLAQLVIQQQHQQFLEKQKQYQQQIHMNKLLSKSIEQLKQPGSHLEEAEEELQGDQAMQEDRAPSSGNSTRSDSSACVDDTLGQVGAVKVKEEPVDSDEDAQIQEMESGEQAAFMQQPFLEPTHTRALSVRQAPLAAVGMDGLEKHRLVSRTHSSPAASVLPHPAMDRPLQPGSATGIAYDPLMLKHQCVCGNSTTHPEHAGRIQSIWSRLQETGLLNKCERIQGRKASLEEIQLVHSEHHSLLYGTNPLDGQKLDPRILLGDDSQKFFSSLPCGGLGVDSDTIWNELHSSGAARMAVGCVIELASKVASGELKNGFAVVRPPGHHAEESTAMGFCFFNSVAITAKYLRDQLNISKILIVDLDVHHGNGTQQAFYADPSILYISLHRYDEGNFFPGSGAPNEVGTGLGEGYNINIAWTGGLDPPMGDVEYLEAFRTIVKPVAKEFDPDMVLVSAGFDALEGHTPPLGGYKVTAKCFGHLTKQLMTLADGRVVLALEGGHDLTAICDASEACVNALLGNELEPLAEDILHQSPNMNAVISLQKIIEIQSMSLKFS

Data set [5] concerns the target T1, Protein deacetylase HDAC6 (Homo sapiens, UniProt Q9UBN7).
T1 sequence (Q9UBN7 whole entry): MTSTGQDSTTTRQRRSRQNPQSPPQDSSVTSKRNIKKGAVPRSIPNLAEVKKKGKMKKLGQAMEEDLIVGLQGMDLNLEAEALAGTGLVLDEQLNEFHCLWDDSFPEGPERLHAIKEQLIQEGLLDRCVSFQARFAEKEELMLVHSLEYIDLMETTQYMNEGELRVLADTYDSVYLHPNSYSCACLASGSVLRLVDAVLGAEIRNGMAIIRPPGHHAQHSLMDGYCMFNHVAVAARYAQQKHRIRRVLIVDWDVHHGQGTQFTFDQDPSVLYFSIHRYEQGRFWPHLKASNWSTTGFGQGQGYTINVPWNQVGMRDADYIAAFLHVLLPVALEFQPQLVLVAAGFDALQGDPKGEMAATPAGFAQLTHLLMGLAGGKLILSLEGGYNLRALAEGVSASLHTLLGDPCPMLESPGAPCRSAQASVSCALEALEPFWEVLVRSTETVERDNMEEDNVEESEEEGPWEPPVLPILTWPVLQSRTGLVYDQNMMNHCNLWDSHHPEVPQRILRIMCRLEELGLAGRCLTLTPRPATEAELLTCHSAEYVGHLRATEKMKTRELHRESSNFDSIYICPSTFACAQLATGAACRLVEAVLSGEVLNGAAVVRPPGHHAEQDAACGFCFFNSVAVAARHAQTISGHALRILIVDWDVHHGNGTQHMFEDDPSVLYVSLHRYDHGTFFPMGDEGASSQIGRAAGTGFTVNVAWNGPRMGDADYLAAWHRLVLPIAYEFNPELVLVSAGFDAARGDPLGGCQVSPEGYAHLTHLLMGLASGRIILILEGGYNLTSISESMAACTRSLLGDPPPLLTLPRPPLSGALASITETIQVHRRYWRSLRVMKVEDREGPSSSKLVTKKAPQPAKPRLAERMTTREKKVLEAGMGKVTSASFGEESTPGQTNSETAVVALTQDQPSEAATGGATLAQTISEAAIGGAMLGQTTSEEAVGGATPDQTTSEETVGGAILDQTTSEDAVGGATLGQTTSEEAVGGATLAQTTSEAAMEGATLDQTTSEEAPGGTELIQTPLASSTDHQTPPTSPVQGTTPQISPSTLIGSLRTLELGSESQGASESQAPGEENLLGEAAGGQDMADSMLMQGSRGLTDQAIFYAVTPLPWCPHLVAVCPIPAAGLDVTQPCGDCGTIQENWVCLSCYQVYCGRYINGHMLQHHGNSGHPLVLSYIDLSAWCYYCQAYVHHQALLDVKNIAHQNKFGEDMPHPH
As to the kind of experiment: Inhibition of full length human recombinant N-terminal GST-tagged HDAC6 (1 to 1215 residues) expressed in sf9 cells preincubated with enzyme followed by fluorogenic Arg-His-Lys-Lys(Ac)-AMC substrate addition measured after 2 hrs by fluorescence assay.

In data set [6] the target is Mast/stem cell growth factor receptor Kit (Homo sapiens, UniProt P10721). The data set is described as follows: Inhibition of human KIT (I571 to D952 residues) expressed in bacterial expression system assessed as residual activity at 100 nM by KINOMEScan assay relative to control. Summed up:
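Done by DiscoveRx as an ATP-site binding panel covering 97 kinases across the kinome. It measures binding rather than inhibition of phosphate transfer. The compound was tested at 100 nM, and the result is expressed as percent of control binding.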

Data set [7] deals with Mitogen-activated protein kinase 8 (Homo sapiens, UniProt P45983). As to the kind of experiment: Inhibition of full length human MAPK8 (M1 to Q384 residues) expressed in mammalian expression system by KINOMEScan assay.
Chain of Mitogen-activated protein kinase 8 (P45983 whole entry, the tested form may be a part): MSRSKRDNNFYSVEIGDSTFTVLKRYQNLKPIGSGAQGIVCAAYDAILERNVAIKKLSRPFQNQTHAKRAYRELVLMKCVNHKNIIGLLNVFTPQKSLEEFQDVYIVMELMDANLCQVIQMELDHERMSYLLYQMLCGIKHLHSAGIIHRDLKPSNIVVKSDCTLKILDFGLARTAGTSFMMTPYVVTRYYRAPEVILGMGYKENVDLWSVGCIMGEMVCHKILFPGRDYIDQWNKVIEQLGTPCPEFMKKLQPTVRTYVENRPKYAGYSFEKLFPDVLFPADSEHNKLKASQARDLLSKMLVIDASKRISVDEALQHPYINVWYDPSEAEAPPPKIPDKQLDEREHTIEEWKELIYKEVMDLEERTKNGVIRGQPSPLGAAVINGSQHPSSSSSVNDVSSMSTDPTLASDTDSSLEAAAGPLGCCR

What is called IC50 is the point on the concentration scale where inhibition reaches its midpoint. What is called inhibition is how much of the control response was suppressed. A higher inhibition goes with a response far below the control.

Chain of Histone deacetylase 11 (Q96DB2 whole entry, the tested form may be a part): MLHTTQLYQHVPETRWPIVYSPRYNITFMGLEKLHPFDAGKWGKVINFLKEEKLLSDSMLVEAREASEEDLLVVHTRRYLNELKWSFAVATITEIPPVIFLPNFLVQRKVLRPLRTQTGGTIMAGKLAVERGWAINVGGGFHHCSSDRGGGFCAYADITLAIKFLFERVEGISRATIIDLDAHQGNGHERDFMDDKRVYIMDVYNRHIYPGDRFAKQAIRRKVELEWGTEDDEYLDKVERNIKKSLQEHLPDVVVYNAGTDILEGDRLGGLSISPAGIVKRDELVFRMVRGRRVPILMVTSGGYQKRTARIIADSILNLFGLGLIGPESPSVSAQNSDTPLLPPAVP
Chain of Mast/stem cell growth factor receptor Kit (P10721 whole entry, the tested form may be a part): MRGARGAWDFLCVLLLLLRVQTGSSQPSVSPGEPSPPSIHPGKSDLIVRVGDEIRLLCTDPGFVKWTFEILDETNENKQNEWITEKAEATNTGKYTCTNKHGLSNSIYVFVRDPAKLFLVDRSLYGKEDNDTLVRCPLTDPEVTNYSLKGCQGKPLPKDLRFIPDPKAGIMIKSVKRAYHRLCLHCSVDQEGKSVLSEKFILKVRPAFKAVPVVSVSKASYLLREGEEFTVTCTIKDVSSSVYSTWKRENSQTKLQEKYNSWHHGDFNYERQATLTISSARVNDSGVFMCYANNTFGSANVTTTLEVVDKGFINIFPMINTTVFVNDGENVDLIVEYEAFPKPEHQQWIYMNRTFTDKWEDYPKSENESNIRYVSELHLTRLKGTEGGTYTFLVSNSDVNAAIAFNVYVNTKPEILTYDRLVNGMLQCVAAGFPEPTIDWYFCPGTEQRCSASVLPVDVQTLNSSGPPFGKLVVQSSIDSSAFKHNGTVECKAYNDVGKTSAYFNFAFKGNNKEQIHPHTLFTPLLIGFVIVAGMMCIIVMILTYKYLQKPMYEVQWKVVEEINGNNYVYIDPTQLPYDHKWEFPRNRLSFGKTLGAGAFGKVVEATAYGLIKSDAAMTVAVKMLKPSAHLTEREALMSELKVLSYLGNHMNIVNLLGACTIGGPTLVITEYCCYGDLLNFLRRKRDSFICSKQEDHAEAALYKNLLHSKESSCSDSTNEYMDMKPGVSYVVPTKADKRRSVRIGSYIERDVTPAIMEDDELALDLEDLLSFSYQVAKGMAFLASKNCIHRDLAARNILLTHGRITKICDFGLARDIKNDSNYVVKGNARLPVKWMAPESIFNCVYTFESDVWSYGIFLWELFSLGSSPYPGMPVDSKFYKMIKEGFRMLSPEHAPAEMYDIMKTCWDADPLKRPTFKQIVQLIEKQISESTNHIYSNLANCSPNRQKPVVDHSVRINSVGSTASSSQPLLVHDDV
Chain of Histone deacetylase 8 (Q9BY41 whole entry, the tested form may be a part): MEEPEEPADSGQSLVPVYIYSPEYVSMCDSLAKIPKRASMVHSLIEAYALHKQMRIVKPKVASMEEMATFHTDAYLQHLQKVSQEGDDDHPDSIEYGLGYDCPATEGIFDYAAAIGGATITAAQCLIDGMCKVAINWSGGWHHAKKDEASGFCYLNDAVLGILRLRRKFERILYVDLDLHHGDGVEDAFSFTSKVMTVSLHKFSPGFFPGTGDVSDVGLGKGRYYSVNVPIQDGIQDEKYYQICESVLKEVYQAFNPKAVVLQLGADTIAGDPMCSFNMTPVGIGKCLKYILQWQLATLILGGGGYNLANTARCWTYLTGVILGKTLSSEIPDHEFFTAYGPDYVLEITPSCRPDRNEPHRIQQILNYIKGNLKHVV
Chain of Non-receptor tyrosine-protein kinase TYK2 (P29597 whole entry): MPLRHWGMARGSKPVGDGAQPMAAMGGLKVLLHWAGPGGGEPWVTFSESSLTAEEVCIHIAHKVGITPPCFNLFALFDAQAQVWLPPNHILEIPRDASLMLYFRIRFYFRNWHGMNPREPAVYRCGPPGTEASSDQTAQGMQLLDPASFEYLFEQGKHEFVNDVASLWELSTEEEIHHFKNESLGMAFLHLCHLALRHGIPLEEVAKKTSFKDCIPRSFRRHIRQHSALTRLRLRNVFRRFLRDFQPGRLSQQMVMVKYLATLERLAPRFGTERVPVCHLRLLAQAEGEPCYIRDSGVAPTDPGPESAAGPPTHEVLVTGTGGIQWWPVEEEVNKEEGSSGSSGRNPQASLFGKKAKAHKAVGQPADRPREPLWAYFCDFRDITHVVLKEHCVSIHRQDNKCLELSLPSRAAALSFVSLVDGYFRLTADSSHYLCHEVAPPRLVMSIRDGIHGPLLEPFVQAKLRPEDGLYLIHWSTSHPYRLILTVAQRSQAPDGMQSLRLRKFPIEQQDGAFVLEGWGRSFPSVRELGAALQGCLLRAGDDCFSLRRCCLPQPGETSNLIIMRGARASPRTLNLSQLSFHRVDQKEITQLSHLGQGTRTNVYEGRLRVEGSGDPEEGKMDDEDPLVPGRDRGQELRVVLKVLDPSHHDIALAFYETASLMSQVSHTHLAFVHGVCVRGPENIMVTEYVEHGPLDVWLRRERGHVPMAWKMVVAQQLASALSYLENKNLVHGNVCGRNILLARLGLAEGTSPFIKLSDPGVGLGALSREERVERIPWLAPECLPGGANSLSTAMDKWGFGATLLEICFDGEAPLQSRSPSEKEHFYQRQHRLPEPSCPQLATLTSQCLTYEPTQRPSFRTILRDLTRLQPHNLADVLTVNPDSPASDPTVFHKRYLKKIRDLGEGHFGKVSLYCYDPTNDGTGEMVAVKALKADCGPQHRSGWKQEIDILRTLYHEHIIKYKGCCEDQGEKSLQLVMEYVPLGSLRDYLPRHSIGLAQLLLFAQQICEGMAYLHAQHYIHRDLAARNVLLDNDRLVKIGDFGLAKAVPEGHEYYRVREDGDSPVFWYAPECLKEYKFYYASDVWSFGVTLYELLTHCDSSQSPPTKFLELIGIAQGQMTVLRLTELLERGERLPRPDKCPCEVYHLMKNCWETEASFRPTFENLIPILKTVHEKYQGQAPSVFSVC

Turning to `O=C(CCCCCCOc1ccc2cc1COC/C=C/COCc1cccc(c1)-c1ccnc(n1)N2)NO`, the selectivity ratio in [1] worked out at 8.7. Further, the IC50 on Histone deacetylase 8 is 740 nM; in data set [2], 2050 nM; on Histone deacetylase 11, 930 nM; in data set [5] it was 2.1 nM; in data set [7], 1000 to 10000 nM. For the same compound, the inhibition turned out to be 56% in [3] and 14% in data set [4]. In addition, the Activity in data set [6] turned out to be 21%.
